INS-1E ATP HTS: protection of INS-1E cells from cytokine death, primary screen, ATP luminescence, single point; actives 0.1% (n = 20,000); INS-1E cytokine-induced death, 48 h; normalised: neutral wells 0, positive control 100; AID 488910, 2010; protection from cytokine-induced ATP loss, % at 10 µM;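 active = mean replicate protection from cytokine-induced ATP loss at least 50% and at least 75% of replicates each reaching 50%; inconclusive = meets only one of the two criteria, mean or replicate share; inactive = fails both the mean and replicate share criteria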
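Test system: INS-1E rat cells | Quantity: 8000 cells per well | Medium: Phenol-red-free RPMI with 5% fetal bovine serum | Reagent: Cytokine cocktail of IFN-γ, TNF-α and IL-1β | Doses: One compound concentration, pin transfer | Timing: 48 h co-treatment, 10 min post-lysis read | Technique: Luminescent ATP assay (CellTiter-Glo)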
T cruzi intra: inhibitors of intracellular Trypanosoma cruzi, primary screen, cell-based, plate reader, single point, set 2. intracellular Trypanosoma cruzi in host cells. activity score (inhibition), % at 5.01 µM. actives 4.9% (n = 22,000); in the data active = activity score above about 55%; inconclusive = no clear call, values can overlap the other calls;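 note: parasites and compound incubated about four days before reading; 0% = median of neutral control wells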
A1 apoptosis 2: A1 inhibitors via caspase activation, primary screen, cell-based, luminescence, HTS, two replicates; MEF A1-2A-BIM cells, caspase-Glo luminescence, 3 h; percent of clofoctol response, DMSO zero; caspase activation, % (no concentration beside the values); 24,000 tested, under 10 active; AID 2465, 2010; in the data active = caspase activation above about 5.9%; inconclusive = no clear call, values can overlap the other calls; inactive = below about 2.2%
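Material: mouse embryonic fibroblasts co-expressing A1 and BIM (A1-2A-BIM), primed for A1 dependence / Quantity: 2500 cells/well / Buffer or medium: RPMI-1640 growth medium with 10% FBS / Doses: 50 nL compound per well, pinned / Schedule: 3 h compound exposure at 37 °C / Signal: Caspase-Glo luminescence (DEVD substrate) / Measure: Caspase-3/7 activation, seen as rise in luminescence signal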
An asterisk follows results filed as active; ? = inconclusive; · = not tested or not shown. This excerpt belongs to a sample that is enriched for hits.

SMILES	INS-1E ATP HTS	T cruzi intra	A1 apoptosis 2
C[C@H](CO)N1C[C@H](C)[C@H](CN(C)Cc2cccc(C(F)(F)F)c2)Oc2ncc(-c3ccc(F)cc3)cc2C1=O	·	59*	·
C[C@@H]1CN([C@H](C)CO)C(=O)c2cccc(NC(=O)c3nc4ccccc4s3)c2O[C@@H]1CN(C)S(=O)(=O)c1ccccc1	6	9	·
Cc1ccc(S(=O)(=O)Nc2ccc3c(c2)C(=O)N([C@H](C)CO)C[C@H](C)[C@H](CN(C)Cc2ccc(Cl)c(Cl)c2)OCCCC[C@@H](C)O3)cc1	-45	77*	·
C[C@@H]1CN([C@@H](C)CO)C(=O)c2cc(NC(=O)Nc3ccc(C(F)(F)F)cc3)ccc2O[C@@H](C)CCCCO[C@@H]1CN(C)CC1CCCCC1	·	·	-1
C[C@H](CO)N1C[C@H](C)[C@H](CN(C)Cc2ccc(C(F)(F)F)cc2)Oc2ccc(NC(=O)Nc3ccc(F)cc3)cc2CC1=O	-18	78*	·
O=C(C1=C[C@H](c2ccc3c(c2)Cc2ccccc2-3)C[C@H](OCc2ccc(CO)cc2)O1)N1CCCCC1	·	·	1
C[C@@H]1CN([C@H](C)CO)C(=O)Cc2cc(NC(=O)c3ccncc3)ccc2O[C@H]1CN(C)Cc1ccc(C(=O)Nc2ccccc2N)cc1	-22	20	0
Cc1ccc(S(=O)(=O)N(C)C[C@@H]2Oc3ncc(C#Cc4ccc(F)cc4)cc3C(=O)N([C@H](C)CO)C[C@@H]2C)cc1	·	59*	·
O=C(CCCCC(=O)N/N=C/c1coc2ccccc2c1=O)NO	25	-2	1
CN(CCO)c1ccc(/C=N/NC(=O)CCCCCCC(=O)Nc2ccccc2O)cc1	0	21	0
C[C@@H]1CN([C@@H](C)CO)C(=O)Cc2cc(NC(=O)Nc3ccc(C(F)(F)F)cc3)ccc2O[C@@H]1CN(C)Cc1ccc(-c2ccccc2)cc1	-2	67*	1
Cc1ccc(S(=O)(=O)N(C)C[C@H]2Oc3ccc(NS(=O)(=O)c4ccccc4)cc3C(=O)N([C@@H](C)CO)C[C@@H]2C)cc1	-5	6	2
C[C@H]1CN([C@@H](C)CO)C(=O)Cc2cc(NS(=O)(=O)c3ccccc3)ccc2O[C@@H]1CN(C)Cc1ccc(-c2ccccc2)cc1	-14	75*	·
C[C@@H]1CN([C@H](C)CO)C(=O)Cc2cc(NC(=O)Nc3ccc(F)cc3)ccc2O[C@H]1CN(C)Cc1ccc(Cl)c(Cl)c1	-51	62*	1
C[C@H](CO)N1C[C@H](C)[C@@H](CN(C)Cc2ccc(C(=O)Nc3ccccc3N)cc2)Oc2ccc(NC(=O)C3CC3)cc2CC1=O	·	·	0
COC(=O)CCCCCCC(=O)N/N=C/c1ccc(-c2ccccc2)c(F)c1	5	1	-2
C[C@@H]1CN([C@@H](C)CO)C(=O)c2cccc(NC(=O)Nc3cccc4ccccc34)c2O[C@H]1CN(C)C(=O)Nc1ccccc1	3	10	0
O=C(NN=C1CCCCCC1)c1ccccc1O	-13	-6	·
Cc1ncc(CO)c(/C=N/NC(=O)CCCCCCC(=O)Nc2ccccc2O)c1O	2	-4	-1
O=C(N/N=C/c1ccc(Br)s1)c1ccccc1O	-118	-15	-9
C[C@H](CO)N1C[C@H](C)[C@H](CN(C)S(=O)(=O)c2ccc(F)cc2)Oc2c(NC(=O)c3nc4ccccc4s3)cccc2C1=O	-37	61*	·
N#Cc1ccc(/C=N/NC(=O)c2ccc(C(=O)NO)cc2)cc1	10	2	·
O=C(O)CCCCCCC(=O)N/N=C/C1CCCCC1	15	-25	1
C[C@H](CO)N1C[C@H](C)[C@@H](CN(C)Cc2ccc(-c3ccccc3)cc2)Oc2ccc(NC(=O)Nc3ccc(F)cc3)cc2CC1=O	·	·	0
O=C(CCCCCC(=O)N/N=C/c1cc(Br)cs1)NO	·	·	1
SMILES	INS-1E ATP HTS	T cruzi intra	A1 apoptosis 2
Cc1noc(C)c1S(=O)(=O)Nc1cccc2c1O[C@H](CN(C)Cc1ccc(C(=O)Nc3ccccc3N)cc1)[C@H](C)CN([C@H](C)CO)C2=O	-14	60*	·
COC(=O)CCCCCCC(=O)N/N=C/c1ccc(OCCCN(C)C)cc1	9	81*	·
O=C(CCCCCCC(=O)Nc1ccccc1O)N/N=C/c1ccc(-n2ccnc2)cc1	11	-1	0
C[C@@H]1CN([C@H](C)CO)C(=O)Cc2cc(NC(=O)Nc3ccc(F)cc3)ccc2O[C@@H]1CN(C)CC1CC1	·	·	0
CC1(C)COC(CCC/C=N/NC(=O)c2ccccn2)OC1	5	-6	0
C[C@@H]1CN([C@@H](C)CO)C(=O)c2cc(NC(=O)Nc3ccc(C(F)(F)F)cc3)ccc2O[C@@H]1CN(C)Cc1ccc(C(F)(F)F)cc1	-62	52	0
COc1ccc(C#Cc2ccc3c(c2)[C@]2(C(=O)N3)[C@H](c3ccc(O)cc3)N3[C@H](c4ccccc4)[C@H](c4ccccc4)OC(=O)[C@H]3[C@@H]2C(N)=O)cc1	·	·	1
CN(C)CCCOc1ccc(/C=N/NC(=O)CCCCCCC(=O)NO)cc1	·	·	-1
C[C@H]1CN([C@@H](C)CO)C(=O)Cc2cc(NC(=O)Cc3ccccc3)ccc2O[C@H]1CN(C)Cc1ccc(C(F)(F)F)cc1	13	69*	-1
C[C@@H]1CCCCO[C@@H](CN(C)Cc2ccc(C(F)(F)F)cc2)[C@H](C)CN([C@@H](C)CO)C(=O)c2cc(NC(=O)Cc3ccccc3)ccc2O1	·	·	-1
C[C@H]1CCCCO[C@@H](CN(C)CC2CCCCC2)[C@@H](C)CN([C@@H](C)CO)C(=O)c2cc(NC(=O)Nc3ccc(C(F)(F)F)cc3)ccc2O1	·	·	2
C[C@H]1CN([C@@H](C)CO)C(=O)Cc2cc(NS(=O)(=O)c3cccs3)ccc2O[C@H]1CN(C)Cc1ccc(C(=O)Nc2ccccc2N)cc1	23	68*	1
O=C(NO)c1ccc(C(=O)N/N=C/c2cc(Br)cs2)cc1	-7	-13	·
O=C(N/N=C/c1cc(Cl)cc(Cl)c1O)c1ccccc1O	-115	73*	-10
C[C@H](CO)N1C[C@H](C)[C@H](CN(C)S(=O)(=O)c2ccc(F)cc2)Oc2ncc(-c3cc4ccccc4o3)cc2C1=O	·	52	·
C[C@@H]1CN([C@H](C)CO)C(=O)Cc2cc(NC(=O)Nc3cccc4ccccc34)ccc2O[C@H]1CN(C)Cc1ccc(Cl)c(Cl)c1	0	47	·

Screening data: PubChem, Broad Institute
